Measurements published in PMC8966662 (RSC Advances, 2022).
Where two headings read alike, the source gives them in different places.

Tests used:
[1] = ref 13 (Grande et al.); cited from earlier work
[2] = in vitro bioavailability, dialysis tubing procedure; format: in vitro ADME; conditions: sum of pepsin (stage 1) and pancreatin (stage 2) bioavailability
How it was run: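 Test compound at 1.0 × 10³ μM in DMSO, with porcine pepsin and 2.0 w/v% sodium cholate, sealed in a dialysis bag in 8.5 × 10⁻¹ N HCl, shaking at 37 ± 0.5 °C for 2 h. Porcine pancreatin in NaHCO3, amylase and esterase then added; bag in pH 7.0 phosphate buffer, 37 °C, 4 h. Outer liquid sampled after each stage and quantified by UV-Vis against pH 1.0/7.0 calibration curves as % unchanged compound recovered; triplicate.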

strain TA 98 = conditions: cited from earlier work
[3] = 2,2-diphenyl-1-picrylhydrazyl; format: biochemical; conditions: result in words
How it was run: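 DPPH· freshly prepared at 50 μM in methanol; test compound stocks in DMSO. Sample mixed with DPPH· solution, kept 30 min in the dark, absorbance read at 517 nm by UV-Vis. %RSA calculated against DMSO vehicle control across a series of sample concentrations. IC50 taken from %RSA plots.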

Row | Structure (SMILES) | total in vitro bioavailability [2] | also measured
1 | O=c1c(O)c(-c2ccc(O)c(O)c2)oc2cc(O)cc(O)c12 [Compound 1S0, quercetin] | – | total in vitro bioavailability [1]: 10.7 ± 1.3%
2 | NC(=O)COc1cc(OCC(N)=O)c2c(=O)c(OCC(N)=O)c(-c3ccc(OCC(N)=O)c(OCC(N)=O)c3)oc2c1 [Compound 1S3, 2,2′,2′′-((2-(3,4-bis(2-amino-2-oxoethoxy)phenyl)-4-oxo-4H-chromene-3,5,7-triyl)tris(oxy))triacetamide] | 20.70 ± 0.29% | toxicity in mutagenicity study (strain TA 98): nontoxic
3 | O=c1cc(-c2ccc(O)cc2)oc2cc(O)cc(O)c12 [Compound 2S0, apigenin, reference compound] | 16.59% | DPPH free radical scavenging activity (%RSA) [3]: very low
4 | NC(=O)COc1ccc(-c2cc(=O)c3c(OCC(N)=O)cc(OCC(N)=O)cc3o2)cc1 [Compound 2S3, 2,2′-((2-(4-(2-amino-2-oxoethoxy)phenyl)-4-oxo-4H-chromene-5,7-diyl)bis(oxy))diacetamide] | 22.20 ± 0.82% | DPPH free radical scavenging activity (%RSA) [3]: very low; toxicity in mutagenicity study (strain TA 98): nontoxic; mutagenic activity (strain TA 98; strain TA 98): did not show any mutagenic activity
5 | O=c1c(O)c(-c2ccc(O)c(O)c2)oc2cc(O)ccc12 [Compound 3S0, Fisetin, reference compound] | 16.19% | –
6 | NC(=O)COc1ccc2c(=O)c(OCC(N)=O)c(-c3ccc(OCC(N)=O)c(OCC(N)=O)c3)oc2c1 [Compound 3S3, 2,2′-((4-(3,7-bis(2-amino-2-oxoethoxy)-4-oxo-4H-chromen-2-yl)-1,2-phenylene)bis(oxy))diacetamide] | 34.81 ± 0.85% | –

The next lines start with results.

Row | total in vitro bioavailability [2] | Structure (SMILES) | also measured
7 | 15.40% | O=c1c(O)c(-c2ccc(O)cc2)oc2cc(O)cc(O)c12 [Compound 4S0, kaempferol, reference compound] | –
8 | 21.34 ± 0.50% | NC(=O)COc1ccc(-c2oc3cc(OCC(N)=O)cc(OCC(N)=O)c3c(=O)c2OCC(N)=O)cc1 [Compound 4S3, 2,2′,2′′-((2-(4-(2-amino-2-oxoethoxy)phenyl)-4-oxo-4H-chromene-3,5,7-triyl)tris(oxy))triacetamide] | –
9 | 19.29% | O=c1cc(-c2ccc(O)c(O)c2)oc2cc(O)cc(O)c12 [Compound 5S0, luteolin, reference compound] | –
10 | 34.87 ± 0.87% | NC(=O)COc1cc(OCC(N)=O)c2c(=O)cc(-c3ccc(OCC(N)=O)c(OCC(N)=O)c3)oc2c1 [Compound 5S3, 2,2′-((4-(5,7-bis(2-amino-2-oxoethoxy)-4-oxo-4H-chromen-2-yl)-1,2-phenylene)bis(oxy))diacetamide] | –
